This is a sample that favours compounds with a hit; in the whole collection about 1.7% have one here.
HNF4A DNA FP: change in binding of human HNF4 alpha to DNA | P41235 | HNF4a-FITC DNA binding, fluorescence polarization, 1 h | activity change, % at 10 µM | 360,000 tested, 0.3% active; in the data active = activity change above about 30%, passing the limit was not always enough
IDE inh: inhibitors of human insulin-degrading enzyme in cells | HEK cells, FAbetaB cleavage, fluorescence polarization | 320,000 tested, 0.41% active | inhibition, % at 5.59 µM;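 active = percent inhibition above the average of all tested compounds plus 3 SD, set per screening campaign, cut at about 16% in these data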;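 note: IDE supplied by intact live HEK cells; FP after avidin binding of uncleaved biotin substrate so inhibition keeps polarization high; 0% = DMSO wells and 100% = 60 µM reference IDE inhibitor Ii1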
Rpn11 inh: blocks the human proteasome subunit Rpn11. O00487. human 26S proteasome, Ub4-pepOG fluorescence polarization; 20S core pre-blocked with epoxomicin. inhibition, % at 20 µM. 360,000 tested, 0.59% active. AID 588493;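 active = inhibition at 20 µM, scaled to each plate's controls, above about 33%, limit read from the data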
TPT1 inh: C. albicans TPT1 enzyme inhibition; recombinant caTPT1, FP RNA substrate dephosphorylation; inhibition, % at 5 µM; 300,000 tested, 0.81% active; AID 1962;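 active = inhibition above the mean of all tested compounds plus 3 SD, set per screening campaign, cut at about 24% in these data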;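 note: plate controls were DMSO alone for no effect and ferristatin control at 100 nM for full effect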
CSN deneddyl inh: CSN deneddylation inhibition. 360,000 tested, 0.38% active. inhibition, % at 12.5 µM. Purified CSN, SCF-Nedd8-OG deneddylation, fluorescence polarization. Q92905;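 active = pattern-corrected inhibition above about 35%, with an unprinted fluorescence ratio check between 0.5 and 1.5, limit read from the data, passing the limit was not always enough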;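 note: 0% = enzyme with substrate and 100% = substrate without enzyme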
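Assay system: purified human Csn5 enzyme expressed in HEK293T cells; Input: 0.24 nM Csn5 enzyme, final concentration; Reagent: 10 nM SCFSkp2-Nedd8OG; Compound dosing: 12.5 µM single point; Times: reaction 90 min, room temperature; Technique: fluorescence polarization readout.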
IDE act: IDE (human) activation, cell-based; 340,000 tested, 0.073% active; HEK cells, FAbeta-B cleavage, fluorescence polarization; 0% vehicle, 100% cell-free pure enzyme wells; P14735; AID 493087; activation, % at 5.96 µM;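 active = activation above the mean of all tested compounds plus 3 SD, set per screening campaign, cut at about 17% in these data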
TPT1 inh confirm: confirmation of Candida albicans TPT1 inhibitors | inhibition, % at 5 µM | AID 2149 | 2,400 tested, 74% active | shares compounds with TPT1 inh | recombinant caTPT1, fluorescence polarization, RNase T1 coupled;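 active = inhibition above the primary screen limit, the mean inhibition of all tested compounds plus 3 SD, cut at about 25% in these data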
RNase T1 inh: RNase T1 inhibition in TPT1 counter-screen; inhibition, % at 5 µM; shares compounds with TPT1 inh; 2,400 tested, 83% active; AID 2153; RNase T1 cleavage, fluorescence polarization, 1536-well;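 active = inhibition above the solvent-only control well mean plus 3 SD, limit set per screening run, cut at about 23% in these data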;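 note: plate controls were DMSO wells with enzyme for no effect and wells without RNase T1 for full effect; inhibitors block cleavage so intact labeled substrate keeps polarization high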
Numbers without * were called inactive; x = no result given.

SMILES	HNF4A DNA FP	IDE inh	Rpn11 inh	TPT1 inh	CSN deneddyl inh	IDE act	TPT1 inh confirm	RNase T1 inh
COc1cccc(S(=O)(=O)Nc2ccc(C(=O)NCc3ccco3)cc2)c1	-2	-2	0	28*	5	5	6	9
Cc1nc2ccccc2nc1OCC(=O)Nc1ccccc1	0	5	10	96*	0	2	4	5
CCNC(=O)C1(C)CCCN(C(=O)C2(c3ccc(Cl)cc3)CCCC2)C1 (stereo not given)	2	x	6	x	0	x	x	x
O=C(O)CNC(=O)CC1S/C(=N/N=C2/NC(=O)CS2)NC1=O (stereo not given)	21	-6	14	26*	5	-9	33*	46*
CCCS(=O)(=O)NC(=O)C1(C)CCN(C(=O)c2ccccc2F)C1 (stereo not given)	-3	x	5	x	2	x	x	x
O=C(Cn1ncc2c3ccccc3n(Cc3cccc(Cl)c3)c2c1=O)NCc1ccccn1	26	1	x	69*	11	1	84*	90*
Cc1ccc2oc(=O)c3cc(C(=O)NCCCN4CCN(C)CC4)sc3c2c1	5	-4	-8	0	3	3	x	x
CCc1nc2c(OCc3ccccc3)cccn2c1N(C)C(=O)C(C)C	3	x	-11	x	3	x	x	x
C=C1[C@@H](O)[C@H](Cc2ccccc2)N(Cc2ccccc2Br)S1(=O)=O	2	x	-1	x	1	3	x	x
CCN1CCc2c(sc(NC(=S)NC(=O)c3ccc(Cl)cc3)c2C(N)=O)C1	76	2	x	27*	28	-44	30*	36*
O=C1CC(NC(=O)c2ccc(Cl)cc2)C(=O)N1 (stereo not given)	-2	1	5	133*	-1	4	11	21
CC(=O)N1CCC(C(=O)N2c3ccccc3N=C(c3ccc(C(F)(F)F)cc3)C2C(=O)NC(C)C)CC1 (stereo not given)	-2	x	x	x	4	x	x	x
COC(=O)c1ccccc1CSc1nsc(/C=C/N(C)C)c1C#N	55*	0	x	92*	16	1	35*	48*
CCCCCCc1cc2cc(-c3nnc(-c4cc(OC)c(OC)c(OC)c4)o3)c(=O)oc2cc1O	x	2	x	118*	x	x	130*	121*
CC1(C(=O)NCc2ccccc2)CN(S(C)(=O)=O)CC(=O)N1Cc1cccc(C(F)(F)F)c1 (stereo not given)	0	x	x	x	2	x	x	x
Cc1cccc(N=C2NC(=O)/C(=C/c3cccn3C)S2)c1	4	-5	18	31*	3	0	37*	46*
COc1c(N)c2c(c([N+](=O)[O-])c1OC)C(=O)OC2	3	x	0	x	-5	2	x	x
COC(=O)[C@@]12C[C@@H](CC(=O)NCCc3ccccc3OC)C(=O)N(CCc3ccc(OC)c(OC)c3)C1=CCC(C)(C)C2	3	x	x	x	1	x	x	x
CCN(CC)CCCNC(=O)c1cc2c(-c3cccc(OC)c3)nn(C)c2s1	3	5	-7	37*	1	3	4	5
CCCCCCCCNC(=O)c1ccc(C)cc1	x	-4	x	37*	x	x	13	20
CC(C)N1CCC2(CC1)C(C#N)=C(N)NC(S)=C2C#N	x	8	x	68*	x	x	38*	47*
Cc1cccc(S(=O)(=O)NC(=O)C2(C)CCN2C(=O)c2c(C)noc2C)c1 (stereo not given)	-4	x	0	x	2	x	x	x
CCOc1ccc(C2C(C#N)=C(N)SC(N)=C2C#N)c(OCC)c1	137	11	x	150*	129	-9	22	32*
CC(CC(=O)Nc1ccc2c(c1)c(=O)n(C)n2-c1ccccc1F)c1ccccc1 (stereo not given)	6	x	0	x	0	x	x	x
CN(C)/C=C/C(=O)c1ccc(N2CCN(c3ncc(C(F)(F)F)cc3Cl)CC2)cc1	2	5	27	80*	-1	-4	15	19
SMILES	HNF4A DNA FP	IDE inh	Rpn11 inh	TPT1 inh	CSN deneddyl inh	IDE act	TPT1 inh confirm	RNase T1 inh
CCOC(=O)c1c(-c2ccccc2)csc1NC(=O)/C(C#N)=C/c1ccc(OC)c(OC)c1	19	0	28	6	-2	7	x	x
Oc1ccc(/C=N/Nc2nc(-c3cccnc3)nc3ccccc23)c(O)c1	36*	7	x	46*	9	-7	59*	69*
O=C1c2ccccc2C(=O)C1(O)O	x	2	x	x	x	x	x	x
CCN1C(=O)/C(=C/C2=Cc3ccccc3OC2C)SC1=S (stereo not given)	91*	-4	x	43*	26	x	93*	98*
CCN(CC)c1ccc2c(c1)oc(=O)c1c(Cl)cc(=O)oc12	-23	7	-14	25*	-31	-3	37*	50*
COc1ccc(CN(C)C(=O)C2CSC3(C)CCC(=O)N23)c(OC)c1 (stereo not given)	1	x	0	x	-2	x	x	x
COc1ccc(C2CC(c3ccc(F)cc3)=NN2c2ccccc2)cc1OC (stereo not given)	16	6	42*	10	4	2	x	x
c1ccc(-n2cnnc2SCc2nc3ccccc3s2)cc1	18	0	17	33*	10	-1	49*	61*
Cn1cccc1/C=C1\SC(=S)N(NC(=O)c2ccccc2Cl)C1=O	69*	4	x	87*	44*	-5	88*	106*
Cc1ccc(-n2nnnc2SCC(=O)N2CC(=O)Nc3ccccc32)cc1	9	-1	6	28*	-1	2	36*	46*
CCCCCNC(=O)C(C#N)c1nc2ccccc2nc1N1CCCC1 (stereo not given)	17	4	-10	-55	14	-3	x	x
Cc1ccc(-n2nc3c(N4CCC(C(=O)N5CCCCCC5)CC4)nnc(C)c3c2C)cc1	5	4	14	8	3	0	x	x
CCOC(=O)c1c(CSc2ccccc2)n(C)c2cc(Br)c(OCC(O)CNC(CO)(CO)CO)cc12 (stereo not given)	3	5	13	1	71*	1	x	x

Screening data from PubChem BioAssay.
